pIC50: −log10 of the molar value.
What was measured:
[1] = target: T1, DNA-dependent protein kinase catalytic subunit (Homo sapiens, UniProt P78527); experiment: Inhibition of DNA-PK
In short: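 The buffer was 1× reaction buffer of Hepes, KCl, MgCl2, EGTA, EDTA and DTT, with drug or water added. Reactions ran 5 min at 30 °C. ADP formed was read by ADP-Glo luminescence, and IC50 was obtained by curve fitting.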

[2] = target: T1, DNA-dependent protein kinase catalytic subunit; experiment: Inhibition of purified DNA-PK by ADP-Glo Kinase assay
In short: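 Reaction used 5× buffer (250 mM Hepes, 500 mM KCl, 50 mM MgCl2, 1 mM EGTA, 0.5 mM EDTA, 5 mM DTT) diluted to 1×, with BSA and ATP (0.5 mM stock). Drug or water added; 30 °C, 5 min. ADP read by ADP-Glo luminescence; IC50 from curve fitting.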

Platelet = experiment: Anti-platelet activity in human blood assessed as inhibition of collagen induced human platelet aggregation; type: functional, cell-based
In short: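 Collagen-triggered aggregation measured optically in a two-channel platelet aggregometer.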

T1 sequence (P78527 whole entry): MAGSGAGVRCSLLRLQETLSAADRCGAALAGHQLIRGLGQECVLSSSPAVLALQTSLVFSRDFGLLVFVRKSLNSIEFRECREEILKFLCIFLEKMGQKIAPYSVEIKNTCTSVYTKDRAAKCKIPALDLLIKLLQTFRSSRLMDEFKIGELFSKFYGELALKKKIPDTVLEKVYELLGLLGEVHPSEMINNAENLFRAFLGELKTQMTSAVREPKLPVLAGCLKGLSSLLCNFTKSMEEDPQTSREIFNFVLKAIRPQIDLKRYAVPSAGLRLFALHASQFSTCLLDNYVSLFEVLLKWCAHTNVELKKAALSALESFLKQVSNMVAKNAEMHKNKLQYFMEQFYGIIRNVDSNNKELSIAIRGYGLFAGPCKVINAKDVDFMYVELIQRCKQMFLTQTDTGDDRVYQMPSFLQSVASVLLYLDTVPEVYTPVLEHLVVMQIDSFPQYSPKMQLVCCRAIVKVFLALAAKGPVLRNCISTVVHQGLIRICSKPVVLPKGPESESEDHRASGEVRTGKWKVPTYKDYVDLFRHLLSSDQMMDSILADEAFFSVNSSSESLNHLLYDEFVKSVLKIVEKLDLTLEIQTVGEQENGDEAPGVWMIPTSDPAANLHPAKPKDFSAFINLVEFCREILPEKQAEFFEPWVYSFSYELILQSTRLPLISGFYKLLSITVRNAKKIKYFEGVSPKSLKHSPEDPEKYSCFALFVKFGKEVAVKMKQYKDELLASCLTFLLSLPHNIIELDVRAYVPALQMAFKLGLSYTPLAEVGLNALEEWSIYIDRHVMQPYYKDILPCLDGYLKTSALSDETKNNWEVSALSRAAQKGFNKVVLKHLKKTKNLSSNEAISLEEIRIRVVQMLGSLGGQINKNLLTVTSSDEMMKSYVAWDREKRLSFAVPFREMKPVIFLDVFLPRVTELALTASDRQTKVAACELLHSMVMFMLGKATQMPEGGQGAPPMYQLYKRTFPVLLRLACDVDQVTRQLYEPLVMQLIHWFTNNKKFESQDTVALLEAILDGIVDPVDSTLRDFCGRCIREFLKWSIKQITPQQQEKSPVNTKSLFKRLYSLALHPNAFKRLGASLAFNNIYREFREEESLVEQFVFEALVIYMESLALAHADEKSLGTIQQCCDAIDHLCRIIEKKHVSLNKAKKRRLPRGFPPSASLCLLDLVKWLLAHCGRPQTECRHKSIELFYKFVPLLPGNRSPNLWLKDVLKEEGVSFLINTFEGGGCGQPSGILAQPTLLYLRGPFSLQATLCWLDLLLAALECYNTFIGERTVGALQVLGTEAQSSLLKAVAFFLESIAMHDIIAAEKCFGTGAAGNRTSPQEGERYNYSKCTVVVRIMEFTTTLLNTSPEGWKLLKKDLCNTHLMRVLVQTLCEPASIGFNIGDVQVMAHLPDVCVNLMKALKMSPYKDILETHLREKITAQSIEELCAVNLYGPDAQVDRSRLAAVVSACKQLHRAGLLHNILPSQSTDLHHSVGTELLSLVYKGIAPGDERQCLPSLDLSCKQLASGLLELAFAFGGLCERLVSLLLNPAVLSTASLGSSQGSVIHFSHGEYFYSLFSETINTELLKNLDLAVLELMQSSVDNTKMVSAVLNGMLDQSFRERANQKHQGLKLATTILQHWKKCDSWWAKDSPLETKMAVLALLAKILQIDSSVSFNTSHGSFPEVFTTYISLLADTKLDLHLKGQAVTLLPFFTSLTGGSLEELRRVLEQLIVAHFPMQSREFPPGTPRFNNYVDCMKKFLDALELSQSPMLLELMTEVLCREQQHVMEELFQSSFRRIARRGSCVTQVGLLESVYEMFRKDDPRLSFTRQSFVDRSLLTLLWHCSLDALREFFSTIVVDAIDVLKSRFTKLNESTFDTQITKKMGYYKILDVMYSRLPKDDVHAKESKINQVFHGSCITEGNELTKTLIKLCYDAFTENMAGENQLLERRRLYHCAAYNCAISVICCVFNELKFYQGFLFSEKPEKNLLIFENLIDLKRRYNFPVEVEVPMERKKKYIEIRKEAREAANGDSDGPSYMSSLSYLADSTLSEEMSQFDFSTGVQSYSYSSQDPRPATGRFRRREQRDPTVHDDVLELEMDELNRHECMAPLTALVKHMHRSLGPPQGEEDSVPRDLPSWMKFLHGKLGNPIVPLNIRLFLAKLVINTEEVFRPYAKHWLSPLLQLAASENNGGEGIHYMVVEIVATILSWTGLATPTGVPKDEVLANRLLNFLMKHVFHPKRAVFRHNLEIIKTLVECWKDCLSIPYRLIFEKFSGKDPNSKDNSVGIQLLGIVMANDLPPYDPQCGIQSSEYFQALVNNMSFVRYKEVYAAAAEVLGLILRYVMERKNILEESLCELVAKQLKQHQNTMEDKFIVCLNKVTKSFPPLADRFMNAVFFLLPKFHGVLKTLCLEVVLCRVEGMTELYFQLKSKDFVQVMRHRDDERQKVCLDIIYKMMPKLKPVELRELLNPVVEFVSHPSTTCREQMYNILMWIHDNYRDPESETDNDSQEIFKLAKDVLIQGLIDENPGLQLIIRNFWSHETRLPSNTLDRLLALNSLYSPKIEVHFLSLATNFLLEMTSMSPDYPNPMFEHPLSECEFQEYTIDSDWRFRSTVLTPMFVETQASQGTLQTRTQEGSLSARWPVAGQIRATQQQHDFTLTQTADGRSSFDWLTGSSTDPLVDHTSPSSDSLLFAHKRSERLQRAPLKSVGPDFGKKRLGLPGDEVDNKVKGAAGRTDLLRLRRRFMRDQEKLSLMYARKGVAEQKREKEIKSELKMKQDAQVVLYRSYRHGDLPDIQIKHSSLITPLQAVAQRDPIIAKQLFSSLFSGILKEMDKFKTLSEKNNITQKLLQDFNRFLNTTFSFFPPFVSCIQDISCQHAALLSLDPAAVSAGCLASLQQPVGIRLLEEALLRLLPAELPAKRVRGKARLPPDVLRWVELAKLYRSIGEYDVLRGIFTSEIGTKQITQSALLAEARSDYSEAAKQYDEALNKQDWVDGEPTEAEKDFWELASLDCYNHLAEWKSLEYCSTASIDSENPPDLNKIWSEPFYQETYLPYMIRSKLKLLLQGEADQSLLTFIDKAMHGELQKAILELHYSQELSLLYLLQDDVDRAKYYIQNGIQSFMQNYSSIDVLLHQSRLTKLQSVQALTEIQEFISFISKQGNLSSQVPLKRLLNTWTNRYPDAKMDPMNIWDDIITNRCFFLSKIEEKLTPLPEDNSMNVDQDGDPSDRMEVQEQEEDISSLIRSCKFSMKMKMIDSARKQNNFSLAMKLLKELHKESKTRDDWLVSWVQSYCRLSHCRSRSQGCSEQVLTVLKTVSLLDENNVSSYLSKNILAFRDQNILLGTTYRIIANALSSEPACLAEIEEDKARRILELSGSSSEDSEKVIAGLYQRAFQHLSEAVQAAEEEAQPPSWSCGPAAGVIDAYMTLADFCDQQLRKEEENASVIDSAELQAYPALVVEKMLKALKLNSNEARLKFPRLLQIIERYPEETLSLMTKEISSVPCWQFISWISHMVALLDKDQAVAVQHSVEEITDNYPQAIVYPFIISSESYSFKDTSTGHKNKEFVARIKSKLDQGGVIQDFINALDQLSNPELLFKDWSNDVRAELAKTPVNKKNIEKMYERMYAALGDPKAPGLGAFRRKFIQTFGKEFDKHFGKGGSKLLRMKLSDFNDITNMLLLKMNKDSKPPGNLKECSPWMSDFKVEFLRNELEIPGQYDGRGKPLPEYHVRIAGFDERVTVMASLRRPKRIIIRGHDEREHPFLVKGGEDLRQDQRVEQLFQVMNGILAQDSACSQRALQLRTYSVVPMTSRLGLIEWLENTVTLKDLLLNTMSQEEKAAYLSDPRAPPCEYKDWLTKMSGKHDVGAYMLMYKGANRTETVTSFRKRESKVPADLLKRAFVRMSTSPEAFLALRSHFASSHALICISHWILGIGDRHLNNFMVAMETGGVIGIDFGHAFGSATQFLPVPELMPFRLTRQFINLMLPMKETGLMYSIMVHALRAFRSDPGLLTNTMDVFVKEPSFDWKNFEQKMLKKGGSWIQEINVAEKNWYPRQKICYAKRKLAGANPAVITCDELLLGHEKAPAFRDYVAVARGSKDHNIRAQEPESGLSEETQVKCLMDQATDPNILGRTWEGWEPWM

Structure (SMILES)	pIC50 [1]	pIC50 [2]	pIC50 (Platelet)
O=c1cc(N2CCOCC2)oc2c1ccc1ccccc12	6.52	–	–
O=c1nc(N2CCOCC2)oc2ccc3ccccc3c12	–	6.14	3.35
O=c1nc(N2CCOCC2)oc2c1ccc1ccccc12	–	6.38	3.55
O=c1nc(N2CCOCC2)oc2c1cc(OCc1ccccn1)c1ccccc12	–	5.61	4.00
CN1CCN(CCOc2cc3c(=O)nc(N4CCOCC4)oc3c3ccccc23)CC1	–	6.12	4.00
CN1CCN(CCOc2ccc3cc4oc(N5CCOCC5)nc(=O)c4cc3c2)CC1	–	6.72	4.00
CN1CCN(CCOc2cccc3cc4c(=O)nc(N5CCOCC5)oc4cc23)CC1	–	5.51	4.00

Continued, values first:

pIC50 [1]	pIC50 [2]	pIC50 (Platelet)	Structure (SMILES)
–	5.19	3.81	O=c1nc(N2CCOCC2)oc2cc3ccccc3cc12
–	6.14	4.00	O=c1nc(N2CCOCC2)oc2c1cc(OCc1cccnc1)c1ccccc12
–	7.02	4.00	O=c1nc(N2CCOCC2)oc2cc3ccc(OCc4ccccn4)cc3cc12
–	5.77	4.26	O=c1nc(N2CCOCC2)oc2cc3ccc(OCc4cccnc4)cc3cc12
–	6.03	≤ 4.00	O=c1nc(N2CCOCC2)oc2cc3c(OCc4ccccn4)cccc3cc12
–	6.48	4.07	O=c1nc(N2CCOCC2)oc2cc3c(OCc4cccnc4)cccc3cc12
